UBC9 SUMO inh = inhibitors of in vitro SUMOylation cascade, primary screen, biochemical, HTRF, uHTS. HTRF SUMOylation assay, SAE1/SAE2 + UBC9. inhibition, % at 35 µM. actives 0.36% (n = 290,000). SUMO-conjugating enzyme UBC9 (Homo sapiens), P63279; in the data active means inhibition above about 50%, passing the limit was not always enough
Target sequence (P63279 whole entry, looked up): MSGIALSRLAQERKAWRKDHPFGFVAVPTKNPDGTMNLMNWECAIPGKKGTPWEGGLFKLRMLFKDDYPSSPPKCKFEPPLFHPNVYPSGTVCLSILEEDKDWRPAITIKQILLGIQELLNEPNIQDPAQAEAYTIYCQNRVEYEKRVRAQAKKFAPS
A3A deaminase = APOBEC3A ssDNA deaminase inhibitors, primary screen, selectivity assay for APOBEC3G inhibitor project, biochemical, FAM/TAMRA oligo cleavage fluorescence; DNA dC->dU-editing enzyme APOBEC-3A (Homo sapiens), P31941; recombinant A3A, FAM/TAMRA ssDNA deamination fluorescence; inhibition, % at 20 µM; actives 0.41% (n = 330,000); AID 493011, 2011;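 active means at least 40% inhibition at 20 µM here, with at most 30% in a related deaminase screen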
Target sequence (P31941 whole entry, looked up): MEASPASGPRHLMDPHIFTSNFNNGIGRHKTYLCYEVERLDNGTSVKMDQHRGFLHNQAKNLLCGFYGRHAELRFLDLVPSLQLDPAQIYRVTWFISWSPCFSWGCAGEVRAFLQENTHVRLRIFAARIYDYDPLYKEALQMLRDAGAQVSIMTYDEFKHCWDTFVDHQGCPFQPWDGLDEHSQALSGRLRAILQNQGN
PfM18AAP inh = PfM18AAP inhibitors, malaria aminopeptidase, primary screen, biochemical, QFRET, recombinant enzyme. actives 1.2% (n = 290,000). AID 1822, 2009. M18 aspartyl aminopeptidase (Plasmodium falciparum 3D7). H-Glu-NHMec fluorogenic cleavage. inhibition, % at 7.35 µM;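 active means inhibition above the campaign mean inhibition over all tested compounds plus 3 SD, cut at about 28% in these data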
HKDC1 inh = HKDC1 hexokinase inhibitors, primary screen, biochemical, fluorescence, uHTS | Q2TB90 | recombinant HKDC1, G6PDH/diaphorase resazurin coupled fluorescence | inhibition, % at 20 µM | actives 0.16% (n = 340,000) | AID 493160, 2011;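 active means inhibition above about 35% when tested at 20 µM, limit read from the data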
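Material – in-house recombinant HK5 (HKDC1) enzyme · Quantity – HKDC1 at 5 µg/mL · Buffer or medium – pH 8.0 Tris buffer with 10 mM MgCl2 · Reagent – glucose with 1 mM ATP · Dosing – single 20 µM dose · Times – reaction time 90 min, room temperature, protected from light · Technique – resorufin fluorescence at 613 nm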
A3G deaminase = APOBEC3G DNA deaminase inhibitors, primary screen, biochemical, fluorescence, single-stranded DNA substrate, uHTS. recombinant A3G, ssDNA deamination FAM/TAMRA fluorescence. inhibition, % at 20 µM. AID 493012, 2011. DNA dC->dU-editing enzyme APOBEC-3G (Homo sapiens), Q9HC16. actives 0.28% (n = 330,000);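 active means inhibition of at least 40% at 20 µM, with no more than 30% in the related APOBEC3A deaminase screen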
PfGluPho inh = PfG6PD enzyme inhibitors, primary screen, biochemical, fluorescence intensity, uHTS; glucose-6-phosphate dehydrogenase-6-phosphogluconolactonase (Plasmodium falciparum 3D7); actives 0.78% (n = 350,000); AID 504690, 2011; PfGluPho enzyme, NADPH resazurin-diaphorase fluorescence; inhibition, % at 20 µM;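 active means inhibition reaching at least a set limit at 20 µM in the primary screen, cut at about 59% in these data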
PfGluPho conf = PfG6PD inhibitors, hit retest, confirmation, biochemical, fluorescence intensity, single concentration. shares compounds with PfGluPho inh. recombinant PfGluPho, NADPH-diaphorase-resazurin fluorescence. inhibition, % at 20 µM. actives 34% (n = 2,400). AID 504753, 2011;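 active means inhibition of at least 50% at 20 µM in any single replicate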
Diaphorase 10uM = diaphorase inhibitors and chemical oxidizers, confirmation, counter-screen for P. falciparum G6PD inhibitor project, biochemical, fluorescence intensity, 10 µM NADPH; actives 39% (n = 820); diaphorase-coupled resazurin reduction, NADPH 10 uM; shares compounds with PfGluPho inh; AID 504862, 2011; inhibition, % at 20 µM;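 active means average inhibition reaching 50% or more with the compound at 20 µM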;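 further: resorufin red fluorescence formed as diaphorase reduces resazurin using NADPH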
Diaphorase 30uM = diaphorase inhibitors and chemical oxidizers, confirmation, counter-screen for P. falciparum G6PD inhibitor project, biochemical, fluorescence intensity, 30 µM NADPH; shares compounds with PfGluPho inh; Diaphorase/resazurin coupled assay, resorufin fluorescence; inhibition, % at 20 µM; actives 29% (n = 820);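 active means inhibition averaging 50% or more, tested at 20 µM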
Hits are given with their value; n = inactive; x = not tested or not shown. This is a sample that favours compounds with a hit; in the whole collection about 2.4% have one here.

SMILES	UBC9 SUMO inh	A3A deaminase	PfM18AAP inh	HKDC1 inh	A3G deaminase	PfGluPho inh	PfGluPho conf	others
COC(=O)c1ccccc1NS(=O)(=O)c1ccc(NC(C)=O)cc1	n	n	n	n	n	n	x
COc1ccc(/C=C/c2nc3ccccc3n2Cc2ccccc2OC)cc1	n	n	n	n	n	76	n
C(=Cc1c[nH]c2ccccc12)c1nccc2ccccc12	x	x	x	n	x	65	n
CCCCn1c(SCC(=O)c2ccc(OC)cc2OC)nc2cc(S(N)(=O)=O)ccc21	n	n	n	n	n	96.0	n
CCN(CC)c1ccc(C=N/C(C#N)=C(\N)C#N)cc1	n	n	n	n	n	n	x
Cc1cc(C(=O)Nn2cnnc2)cs1	n	n	n	n	n	n	x
COC(=O)c1ccccc1N/C=C1\CCc2c(c(C)nn2-c2ccccn2)C1=O	n	n	n	n	n	74	64	Diaphorase 10uM=n;Diaphorase 30uM=n
CCNC(=O)CCSc1nc(C)cc(C)n1	n	n	n	n	n	n	x
Cc1ccc(N)cc1O	x	n	x	n	n	65.2	n
CCN1/C(=C/c2cc[n+](C)cc2)C=Cc2cc(C)ccc21	n	x	n	n	x	n	x
CN1CCN(S(=O)(=O)c2ccc(NC(=S)NC(=O)C3CCC3)cc2)CC1	n	n	n	n	n	n	x
Cc1cc(C)nc(SCC(=O)N/N=C/c2cccc([N+](=O)[O-])c2)n1	n	n	n	n	n	93	n
COc1ccccc1-n1c(=S)[nH]c2c(sc(=S)n2-c2ccccc2C)c1=O	n	n	n	n	n	72	n
Cc1nc(Cl)sc1C(=O)Nc1ccc(Cl)cc1	n	n	n	n	n	n	x
Cc1ccc(N(C(=O)c2ccccn2)C(C(=O)NC2CCCCC2)c2ccncc2)cc1 (stereo unspecified)	n	n	n	n	n	n	x
O=C(CCCC(=O)NN=Cc1ccccc1Cl)NN=Cc1ccccc1Cl	x	x	x	n	x	86	n
CCn1c(N)c(C(=O)NCc2ccc3c(c2)OCO3)sc1=S	n	n	n	n	n	73.6	n
Nc1n[nH]c(=S)n1/N=C1/C(=O)Nc2ccccc21	n	x	32	n	x	73	n
CCOc1ccccc1-n1c(=S)sc2c(=O)n(-c3ccccc3)c(=S)[nH]c21	n	n	n	n	n	73	n
COc1ccc(Br)cc1C1CC(=O)N2CN(C)CSC2=C1C#N (stereo unspecified)	n	n	n	n	n	65.2	n
COc1ccc(C(=O)N2CCCC(Nc3ccc(C)c(C)c3)C2)c(OC)n1 (stereo unspecified)	n	n	n	n	n	n	x
COc1ccc(CNC(=O)c2sc(=S)n(-c3ccccc3)c2N)cc1	n	n	n	n	n	61	n
Cc1cc(C)cc(NC(=S)N(CCN(C)C)C(C)c2cccnc2)c1 (stereo unspecified)	n	n	n	n	n	n	x
Cc1ccc(C(=O)Oc2ccccc2N2CCOCC2)cc1	n	n	n	n	n	n	x

Screening data from PubChem.
